Shown are actives, neighbours in structure and some others; about 2% of the full set was active somewhere.
PvdQ acylase: blocks Pseudomonas aeruginosa PvdQ acylase activity; AID 488965; actives 0.063% (n = 340,000); purified PvdQ acylase, fluorescence plate reader; inhibition, % at 10 µM; in the data active means inhibition above about 30%, passing the limit was not always enough;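 further: 0% = vehicle neutral wells and 100% = reference inhibitor wells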
PLCg1 inh: blocks human PLC-gamma1 enzyme activity | inhibition, % at 12.2 µM | actives 0.84% (n = 370,000) | purified PLC-gamma1, fluorogenic substrate, fluorescence | P19174; in the data active means inhibition above about 9.5%
VIM-2 inh: blocks Pseudomonas aeruginosa VIM-2 metallo-beta-lactamase. purified VIM-2, nitrocefin hydrolysis, epi-absorbance fluorescence. inhibition, % at 5.6 µM. actives 0.89% (n = 290,000);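 active means inhibition above the mean of all tested compounds plus 3 SD, cutoff set per screening run, cut at about 7.5% in these data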;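 further: red hydrolysis product quenches plate fluorescence so inhibitors raise well fluorescence; 0% = enzyme with DMSO and 100% = DMSO without enzyme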
PLCb3 inh: inhibitors of human phospholipase C beta3. inhibition, % at 12.2 µM. actives 0.18% (n = 370,000). Q01970. Purified PLC-beta3, fluorogenic substrate, fluorescence; in the data active means inhibition above about 11%;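 further: 0% = median of compound wells on plate and 100% = full blocker control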
IMP-1 inh: inhibitors of Pseudomonas aeruginosa IMP-1 metallo-beta-lactamase. purified IMP-1, nitrocefin hydrolysis, epi-absorbance fluorescence. actives 0.45% (n = 290,000). inhibition, % at 5.6 µM;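 active means inhibition above the mean plus 3 SD of all compounds in the same screening run, cut at about 4.5% in these data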;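 further: 0% = IMP-1 with DMSO and 100% = DMSO wells lacking enzyme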
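System: purified IMP-1 / Input: IMP-1 dispensed at 0.2 nM / Medium: 50 mM HEPES pH 7.1, 50 µM ZnSO4, 0.05% Brij 35 / Timing: 15 min enzyme–compound preincubation, then 25 min nitrocefin reaction, 25 °C / Technique: plate fluorescence quenching by hydrolysis product, ex 480/em 530 nm / Repeats: singlicate testing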
Numbers without * were called inactive; i = inactive; . = no result given.

SMILES	PvdQ acylase	PLCg1 inh	VIM-2 inh	PLCb3 inh	IMP-1 inh
Cn1c(=O)c2c(ncn2CC(=O)OCC(=O)NCc2ccccc2Cl)n(C)c1=O	5	6	-4	0	-2
CC(C)C(=O)Nc1nnc(CSCc2ccccc2F)s1	-14	-3	10*	1	-1
O=C(c1ccc(Cl)c([N+](=O)[O-])c1)N1CCN(C(=O)c2ccco2)CC1	3	1	-2	-1	-2
CCOC(=O)c1cccc(NC(=O)CN(C)S(=O)(=O)c2ccco2)c1	.	1	.	-2	.
COc1cccc(/C=C2/Sc3ccc(C(=O)NCCN4CCCC4)cc3NC2=O)c1	5	-108	11*	-136	-3
COc1ccc(-n2nc3c(N4CCC(C(=O)NCc5ccccc5C)CC4)nnc(C)c3c2C)cc1	0	.	3	.	11*
CC(C)C[C@@H](CN1CCC[C@H]1CN1C(=O)C(=O)NC[C@@H]1Cc1ccccc1)N1C[C@H](Cc2ccc(O)cc2)N(CC2CCCCC2)C(=O)C1=O	.	6	.	10	.
O=C(NN1C(=O)/C(=C/C=C/c2ccco2)SC1=S)c1ccccc1O	-2	1	1	-43	1
O=C1CCN(S(=O)(=O)c2ccc(Cl)cc2)N1	-8	3	5	-3	-2
CN(C)c1ccc(N=Nc2ccccc2C(=O)OCC(=O)NCC2CCCCC2)cc1	-6	11*	-3	2	-4
Cc1ccc(NC(=O)CCCN2C(=O)/C(=C/C=C/c3ccccc3)SC2=S)cc1	-6	-2	1	-2	7.2*
NC(=S)Nc1cccc2cccnc12	-10	-2	-4	-3	0
CCCNc1nc2ccccc2n2c(C)nnc12	0	1	11*	-4	-6
CC(C)C[C@H](NC(=O)C1CC1)C(=O)N1CCC[C@H]1C(=O)NCc1ccccc1	.	3	.	2	.
COC(=O)[C@]12C[C@H](CC(=O)NCCCCc3ccccc3)C(=O)N(Cc3ccccc3)C1=C[C@H](COCc1ccccc1)O[C@@H]2C	.	1	.	2	.
CN(C(=O)[C@@H](C1CC1)[C@@H](O)c1ccc2ccccc2c1)c1ccccc1	.	10*	.	0	.
COC(=O)c1cccc(NC(=O)Cn2cnc3c2c(=O)n(C)c(=O)n3C)c1	-6	1	.	5	.
O=C(CSc1n[nH]c(=O)[nH]c1=O)Nc1ccc(C(=O)O)cc1	-7	1	1	0	7.7*
O=C1C(=Cc2ccco2)CCC1=Cc1ccco1	7	11*	.	-4	.
COc1ccc(NC(=O)CCC(=O)Nc2nnc(C(C)C)s2)cc1Cl	8	0	-5	-6	0
S=C(Nc1ccccc1Cl)OCCN1CCCC12CCC(c1ccccc1)CC2 (centres undefined)	.	-2	.	-1	.
Cc1ccc(CN2CCCCC(NC(=O)c3ccc(COc4ccccc4)cc3)C2=O)cc1 (centres undefined)	.	3	.	2	.
CC(=O)N[C@@H]1C[C@@H]2O[C@H](CO)CC[C@@H]2O[C@@H]1CCc1ccc(C#CC2(O)CCCC2)cc1	.	1	.	1	.
Cc1ccc2ccc3ccc(C)nc3c2n1	-4	-1	8.6*	2	0
Cc1cc(OCC(=O)NCc2cccnc2)c2c(C)cc(=O)oc2c1	0	-238	2	-354	-2
SMILES	PvdQ acylase	PLCg1 inh	VIM-2 inh	PLCb3 inh	IMP-1 inh
N#Cc1ccc(OCCCN2CCC(C(O)(c3ccccc3)c3ccccc3)CC2)cc1	.	-1	.	0	.
O=C(O)c1[nH]c2ccccc2c1C(c1cc(Br)ccc1O)c1c(C(=O)O)[nH]c2ccccc12	9	7	2	-17	0
CCOC(=O)c1c(C)oc2c1cc(NS(=O)(=O)c1ccc(C(=O)O)cc1)c1ccccc12	-14	-2	0	-11	9.7*
O=C(O)c1cccc(N2C(=O)/C(=C/c3ccc(SCc4ccc(Cl)cc4)o3)SC2=S)c1	-1	32*	0	-4	1
CN(C)S(=O)(=O)c1ccc(NC(=O)c2ccc([N+](=O)[O-])cc2)cc1	-5	0	-3	-7	-1
Cc1ccc2c(c1)c1ccc3c(c1n2C)C(=O)C=CC3=O	-17	-71	12*	-108	-1
Cc1ccc(/C=C/C(=O)c2ccccc2O)cc1	0	0	-1	-9	1
Cc1[nH]n(-c2ccccc2)c(=O)c1N=Nc1ccc(C(N)=O)cc1	-6	-3	12*	-4	-2
COc1cc(NC(=O)c2ccccc2)c(C)cc1NC(=O)CSc1nnc(-c2ccccc2F)n1-c1ccc(C)cc1	.	-3	.	-5	.
CCCS(=O)(=O)N1CCN(Cc2ccncc2)CC1	-9	1	0	-11	5.1*
Cc1cc(C)cc(C(=O)OCCN(C)C2CN(Cc3cn(Cc4ccccc4F)nn3)S(=O)(=O)C2)c1 (centres undefined)	.	1	.	3	.
C#CC[N+](C)(C)CCN1C(=O)C2C(c3ccccc3)C=CC(c3ccccc3)C2C1=O (centres undefined)	-9	1	-2	4	-1
CCOC(CNC(=O)c1cc2c(=O)n(CC)c3ccccc3c2s1)OCC	-16	-11	6	-18	-1
O=C1N(c2ccccc2)C[C@@H]2C[C@@H](c3cc4ccccc4o3)N3CCC[C@@]123	42*	-5	0	-4	-1
CNC(=O)c1c(NC(=O)c2ccc(S(=O)(=O)N3CCCCC3)cc2)sc2c1CCN(C(C)C)C2	3	-338	0	-353	0
CCCCN(C)CCNC(=O)c1nn(-c2ccc(OC)cc2)c(=O)c2c1c1ccccc1n2C	1	-63	8.3*	-84	-2
O=C(CSc1nnc(CCCN2C(=O)c3cccc4cccc(c34)C2=O)n1-c1ccccc1)NCCCO	-20	-16	2	-14	-1
Cc1cc(-n2ccnc2)n2c(nc3ccccc32)c1C#N	-1	-197	7.7*	-204	3
Cc1cccc(-c2nc(NCCCN3CCOCC3)c3ccccc3n2)c1	4	-7	7.7*	-8	-4
CCC(C)NC(=O)c1ccccc1C(=O)NC(C)CC (centres undefined)	-7	-1	-1	1	6.1*
C#CCNC(=O)C[C@H]1C(=O)N(Cc2ccc(OC)cc2)C2=CCCC[C@@]21C(=O)OCC	.	-1	.	2	.
O=C(C1CCC1)N1CCN(c2ccc(Cl)cc2)CC1	36*	6	-2	-1	-2
O=C(O)c1cc(Cl)c2c(c1)[C@@H]1C=CC[C@@H]1[C@H](c1ccc(S(=O)(=O)N3CCOCC3)cc1)N2	-8	.	1	.	11*
COCC1CCN(C(=O)CCc2nnc(C3(c4ccc(Cl)cc4)CCC3)o2)CC1	6	12*	0	2	-1
Nn1c(SCc2ccc([N+](=O)[O-])cc2)nc2ccccc2c1=O	-2	3	-2	-2	7.6*
CC(C)(C)C1CCc2c(sc(NC(=O)c3cc(C4CC4)on3)c2C#N)C1 (centres undefined)	-2	-1	-5	1	4.9*
CCOC(=O)c1cnc(-n2nc(C)cc2C)nc1Nc1ccc(OC)cc1	0	6	11*	2	-4
Cc1cccc(NC(=S)NNC(=O)CCn2nc(C)c([N+](=O)[O-])c2C)c1	13	-1	8.2*	4	-7
COc1cccc(CC(=O)O[C@@H]2CCC[C@@]3(C(=O)N(Cc4ccccc4)c4ccccc43)[C@H]2NC(=O)CCc2ccccc2)c1	.	3	.	0	.
O=C(NC1CCCCN(Cc2ccc(Cl)cc2)C1=O)c1ccc2ccccc2c1 (centres undefined)	.	6	.	1	.

Assay outcomes deposited in PubChem BioAssay by several laboratories.
